ChEMBL document CHEMBL1132425, “Synthesis and antiviral activity of ethidium-arginine conjugates directed against the TAR RNA of HIV-1” (J Med Chem, 1999)

These molecules were tested on PBMC (assay: (§1) Anti-HIV-1 activity against PBMC cell lines). Conditions: not given.
Type: functional, Homo sapiens
Procedure, shortened: (§2)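 Infected PBMC grown 7 days with graded compound concentrations after virus incubation; HIV-1 production measured as reverse transcriptase activity in culture supernatant. Triplicate per concentration, whole experiment done twice.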

Compound | Inhibition [%]
C[n+]1c(-c2cccc(C(=O)NCCCCCC(=O)NC(CCCN=C(N)N)C(=O)O)c2)c2cc(N)ccc2c2ccc(N)cc21.[Cl-] (centres undefined) | 40

The molecules below were run on MT4 (assay: (§3) Anti-HIV-1 activity against MT-4 cell lines). Conditions: Homo sapiens.
Type: functional
Procedure, shortened: (§4)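 MT4 cells (RPMI + 10% heat-treated FCS) infected with HIV-1; protection from virus-induced cytopathicity read by MTT reduction to formazan by mitochondrial dehydrogenases. Triplicate per concentration, experiment repeated twice. Where inhibition stayed under 50%, the measured percentage is reported in parentheses.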

Compound | CC50 [µM]
COC(=O)C(CCCN=C(N)N)NC(=O)CCNC(=O)CCCCCNC(=O)c1cccc(-c2c3cc(N)ccc3c3ccc(N)cc3[n+]2C)c1.[Cl-] (centres undefined) | > 100

The molecules below were run on CEM-SS (assay: Anti-HIV-1 activity against CEM-SS cell lines). Conditions: Homo sapiens.
Type: functional, cell-based
Procedure, shortened: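 HIV-1 LAI (grown in CEM-SS) infecting CEM-SS cells kept in RPMI + 10% heat-treated FCS; 30-min adsorption, unbound virus washed off, then 5 days culture with graded compound concentrations. Virus output read as reverse transcriptase activity in supernatant. Triplicate per concentration, experiment run twice; IC50 from median-effect plot of dose-effect data.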

Compound | IC50 [µM]
COC(=O)C(CCCN=C(N)N)NC(=O)CCNC(=O)c1cccc(-c2c3cc(N)ccc3c3ccc(N)cc3[n+]2C)c1 (centres undefined) | 83
COC(=O)C(CCCN=C(N)N)NC(=O)CCCCCNC(=O)c1cccc(-c2c3cc(N)ccc3c3ccc(N)cc3[n+]2C)c1 (centres undefined) | > 100
C[n+]1c(-c2cccc(C(=O)NCCC(=O)NC(CCCN=C(N)N)C(=O)O)c2)c2cc(N)ccc2c2ccc(N)cc21 (centres undefined) | > 100
C[n+]1c(-c2cccc(C(=O)O)c2)c2cc(N)ccc2c2ccc(N)cc21 | 95
C[n+]1c(-c2cccc(C(=O)NCCCCCC(=O)NC(CCCN=C(N)N)C(=O)O)c2)c2cc(N)ccc2c2ccc(N)cc21.[Cl-] (centres undefined) | > 100
C[n+]1c(-c2cccc(C(=O)NCCCCCC(=O)NCCC(=O)NC(CCCN=C(N)N)C(=O)O)c2)c2cc(N)ccc2c2ccc(N)cc21 (centres undefined) | 2.4
COC(=O)C(CCCN=C(N)N)NC(=O)CCNC(=O)CCCCCNC(=O)c1cccc(-c2c3cc(N)ccc3c3ccc(N)cc3[n+]2C)c1.[Cl-] (centres undefined) | 4.6

These molecules were tested on MT4 (assay: (§5) Cytotoxicity towards uninfected MT-4 cell lines). Conditions: not given.
Type: functional, Homo sapiens
Procedure, shortened: (§6)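 Uninfected MT4 cells with graded compound levels; viability by MTT reduction to formazan. Triplicate per concentration, experiment run twice.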

Compound | Inhibition [%]
COC(=O)C(CCCN=C(N)N)NC(=O)CCNC(=O)CCCCCNC(=O)c1cccc(-c2c3cc(N)ccc3c3ccc(N)cc3[n+]2C)c1.[Cl-] (centres undefined) | 45

Each molecule was assayed on PBMC (assay: as §1). Conditions: Homo sapiens.
Type: functional, cell-based
Procedure, shortened: as §2

Compound | IC50 [µM]
COC(=O)C(CCCN=C(N)N)NC(=O)CCNC(=O)c1cccc(-c2c3cc(N)ccc3c3ccc(N)cc3[n+]2C)c1 (centres undefined) | 78
COC(=O)C(CCCN=C(N)N)NC(=O)CCCCCNC(=O)c1cccc(-c2c3cc(N)ccc3c3ccc(N)cc3[n+]2C)c1 (centres undefined) | 89
C[n+]1c(-c2cccc(C(=O)NCCC(=O)NC(CCCN=C(N)N)C(=O)O)c2)c2cc(N)ccc2c2ccc(N)cc21 (centres undefined) | 73
C[n+]1c(-c2cccc(C(=O)O)c2)c2cc(N)ccc2c2ccc(N)cc21 | 20
C[n+]1c(-c2cccc(C(=O)NCCCCCC(=O)NC(CCCN=C(N)N)C(=O)O)c2)c2cc(N)ccc2c2ccc(N)cc21.[Cl-] (centres undefined) | > 100
C[n+]1c(-c2cccc(C(=O)NCCCCCC(=O)NCCC(=O)NC(CCCN=C(N)N)C(=O)O)c2)c2cc(N)ccc2c2ccc(N)cc21 (centres undefined) | 2.5
COC(=O)C(CCCN=C(N)N)NC(=O)CCNC(=O)CCCCCNC(=O)c1cccc(-c2c3cc(N)ccc3c3ccc(N)cc3[n+]2C)c1.[Cl-] (centres undefined) | 8.7

Each molecule was assayed on MT4 (assay: as §3). Conditions: Homo sapiens.
Type: functional, cell-based
Procedure, shortened: as §4

Compound | IC50 [µM]
COC(=O)C(CCCN=C(N)N)NC(=O)CCNC(=O)c1cccc(-c2c3cc(N)ccc3c3ccc(N)cc3[n+]2C)c1 (centres undefined) | > 100
COC(=O)C(CCCN=C(N)N)NC(=O)CCCCCNC(=O)c1cccc(-c2c3cc(N)ccc3c3ccc(N)cc3[n+]2C)c1 (centres undefined) | > 100
C[n+]1c(-c2cccc(C(=O)NCCC(=O)NC(CCCN=C(N)N)C(=O)O)c2)c2cc(N)ccc2c2ccc(N)cc21 (centres undefined) | > 100
C[n+]1c(-c2cccc(C(=O)O)c2)c2cc(N)ccc2c2ccc(N)cc21 | > 100
C[n+]1c(-c2cccc(C(=O)NCCCCCC(=O)NC(CCCN=C(N)N)C(=O)O)c2)c2cc(N)ccc2c2ccc(N)cc21.[Cl-] (centres undefined) | > 100
C[n+]1c(-c2cccc(C(=O)NCCCCCC(=O)NCCC(=O)NC(CCCN=C(N)N)C(=O)O)c2)c2cc(N)ccc2c2ccc(N)cc21 (centres undefined) | 11
COC(=O)C(CCCN=C(N)N)NC(=O)CCNC(=O)CCCCCNC(=O)c1cccc(-c2c3cc(N)ccc3c3ccc(N)cc3[n+]2C)c1.[Cl-] (centres undefined) | > 100

What follows are molecules tested on CEM-SS (assay: Cytotoxicity towards uninfected CEM-SS cell lines). Conditions: Homo sapiens.
Type: functional
Procedure, shortened: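 Uninfected CEM-SS cells exposed 5 days to varied compound concentrations; viability by MTT colorimetric test. CC50 is the concentration halving OD540, from median-effect dose analysis. Triplicate per concentration, experiment repeated twice.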

Compound | CC50 [µM]
COC(=O)C(CCCN=C(N)N)NC(=O)CCNC(=O)c1cccc(-c2c3cc(N)ccc3c3ccc(N)cc3[n+]2C)c1 (centres undefined) | 85
COC(=O)C(CCCN=C(N)N)NC(=O)CCCCCNC(=O)c1cccc(-c2c3cc(N)ccc3c3ccc(N)cc3[n+]2C)c1 (centres undefined) | > 100
C[n+]1c(-c2cccc(C(=O)NCCC(=O)NC(CCCN=C(N)N)C(=O)O)c2)c2cc(N)ccc2c2ccc(N)cc21 (centres undefined) | > 100
C[n+]1c(-c2cccc(C(=O)O)c2)c2cc(N)ccc2c2ccc(N)cc21 | > 100
C[n+]1c(-c2cccc(C(=O)NCCCCCC(=O)NC(CCCN=C(N)N)C(=O)O)c2)c2cc(N)ccc2c2ccc(N)cc21.[Cl-] (centres undefined) | > 100
C[n+]1c(-c2cccc(C(=O)NCCCCCC(=O)NCCC(=O)NC(CCCN=C(N)N)C(=O)O)c2)c2cc(N)ccc2c2ccc(N)cc21 (centres undefined) | > 100
COC(=O)C(CCCN=C(N)N)NC(=O)CCNC(=O)CCCCCNC(=O)c1cccc(-c2c3cc(N)ccc3c3ccc(N)cc3[n+]2C)c1.[Cl-] (centres undefined) | > 100

Each molecule was assayed on MT4 (assay: as §5). Conditions: Homo sapiens.
Type: functional
Procedure, shortened: as §6

Compound | CC50 [µM]
COC(=O)C(CCCN=C(N)N)NC(=O)CCNC(=O)c1cccc(-c2c3cc(N)ccc3c3ccc(N)cc3[n+]2C)c1 (centres undefined) | 21
COC(=O)C(CCCN=C(N)N)NC(=O)CCCCCNC(=O)c1cccc(-c2c3cc(N)ccc3c3ccc(N)cc3[n+]2C)c1 (centres undefined) | 60
C[n+]1c(-c2cccc(C(=O)NCCC(=O)NC(CCCN=C(N)N)C(=O)O)c2)c2cc(N)ccc2c2ccc(N)cc21 (centres undefined) | 47
C[n+]1c(-c2cccc(C(=O)O)c2)c2cc(N)ccc2c2ccc(N)cc21 | 42
C[n+]1c(-c2cccc(C(=O)NCCCCCC(=O)NC(CCCN=C(N)N)C(=O)O)c2)c2cc(N)ccc2c2ccc(N)cc21.[Cl-] (centres undefined) | 59
C[n+]1c(-c2cccc(C(=O)NCCCCCC(=O)NCCC(=O)NC(CCCN=C(N)N)C(=O)O)c2)c2cc(N)ccc2c2ccc(N)cc21 (centres undefined) | > 100

The molecules below were run on PBMC (assay: Cytotoxicity towards uninfected PBMC cell lines). Conditions: Homo sapiens.
Type: functional
Procedure, shortened: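 Uninfected PBMC incubated 7 days with compound; viability by colorimetric MTT assay. Triplicate per concentration, experiment repeated twice.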

Compound | CC50 [µM]
COC(=O)C(CCCN=C(N)N)NC(=O)CCNC(=O)c1cccc(-c2c3cc(N)ccc3c3ccc(N)cc3[n+]2C)c1 (centres undefined) | 47
COC(=O)C(CCCN=C(N)N)NC(=O)CCCCCNC(=O)c1cccc(-c2c3cc(N)ccc3c3ccc(N)cc3[n+]2C)c1 (centres undefined) | > 100
C[n+]1c(-c2cccc(C(=O)NCCC(=O)NC(CCCN=C(N)N)C(=O)O)c2)c2cc(N)ccc2c2ccc(N)cc21 (centres undefined) | > 100
C[n+]1c(-c2cccc(C(=O)O)c2)c2cc(N)ccc2c2ccc(N)cc21 | 44
C[n+]1c(-c2cccc(C(=O)NCCCCCC(=O)NC(CCCN=C(N)N)C(=O)O)c2)c2cc(N)ccc2c2ccc(N)cc21.[Cl-] (centres undefined) | > 100
C[n+]1c(-c2cccc(C(=O)NCCCCCC(=O)NCCC(=O)NC(CCCN=C(N)N)C(=O)O)c2)c2cc(N)ccc2c2ccc(N)cc21 (centres undefined) | > 100
COC(=O)C(CCCN=C(N)N)NC(=O)CCNC(=O)CCCCCNC(=O)c1cccc(-c2c3cc(N)ccc3c3ccc(N)cc3[n+]2C)c1.[Cl-] (centres undefined) | > 100
